According to ChEMBL document CHEMBL4513216, “Probing the Open Global Health Chemical Diversity Library for Multistage-Active Starting Points for Next-Generation Antimalarials” (ACS Infect Dis, 2020):

Assay: Toxicity liver stage against HepG2, at 10uM
Assay type: cell-based
Design: test concentration 10 uM, cell line HepG2-A16-CD81EGFP
Details: human, HepG2-A16-CD81EGFP cells; read-out: INHIBITION
Procedure, shortened: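 Uninfected HepG2-A16-CD81EGFP cells, 3 × 10^3 per well, 1536-well, plated on prespotted compound at 10 μM final, parasite-free screening media added to match infected plates; puromycin 10 μM positive, DMSO 0.5% negative; run in parallel with 48 h PbLuc assay at 37 °C, 5% CO2; viability by CellTiter-Glo luminescence, normalized to controls.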

Row | SMILES | cytotoxicity at 10 µM [%]
1 | CC(C)C[C@H](N)COc1cccc(F)c1Oc1ccccc1 | -5.08
2 | Cc1cc(NCCC(=O)NC(C)C)nc(-c2ccncc2)n1 | -6.74
3 | Cc1ccc2c(c1)C(NC1CC1)CC21CCNCC1 (centres undefined) | -98
4 | Cc1cccc(CN(C(=O)CS(C)(=O)=O)C(C)C)c1 | 1.68
5 | Cc1nc(C(C)(C)C)sc1C(=O)NCCn1ccnc1 | -0.586
6 | CC(C)(C)NC(=O)COc1ccc(CNCCOc2ccccn2)cc1 | -3.76
7 | CC(NCCn1cccn1)c1ccccc1Cl (centres undefined) | -5.03
8 | CCc1ncc(C(=O)N2CCN(C(=O)COc3ccccc3)CC2)cn1 | -12.8
9 | O=C(NCc1ccccn1)c1nnn(-c2ccc(Br)cc2)n1 | 1.47
10 | CCn1ncc2c1CCCC2NCc1ccc2c(c1)CCO2 (centres undefined) | -4.47
11 | CCCn1ccc2cc(NC(=O)CC3CCCO3)ccc21 (centres undefined) | -3.45
12 | Cc1ccc2c(c1)C(NCc1nccn1Cc1ccccc1)CCCO2 (centres undefined) | 1.26
13 | CN(C)c1ncc(-c2cc(C(=O)NCCC#N)n(CC3CC3)c2)cn1 | 1.29
14 | CNC(=O)CC1CC2(CCN(S(C)(=O)=O)CC2)c2ccccc21 (centres undefined) | 5.75
15 | CN(C)CCN1CCc2c(nnn2C)C1COCc1ccccc1 (centres undefined) | -90.3
16 | Cc1c(Cl)c(C(=O)NCc2ccc(F)cc2)nn1C | -2.26
17 | Cc1nc2c(c(NCCc3nc(C)c(Cl)s3)n1)CCNCC2 | -9.28
18 | Cc1nn(C)c(C)c1C1CCCN1CC(=O)Nc1ccc(Cl)cn1 (centres undefined) | -7.1
19 | CC(C)[C@H]1CN(c2ccncc2)C[C@@H]1NS(=O)(=O)N(C)C | 4.56
20 | Cc1nc(CN2CCCC(NCC(=O)Nc3cccnc3)C2)no1 (centres undefined) | 0.0757
21 | Cc1nnc2n1CCN(C(C(=O)NC1CC1)c1ccccc1)C2 (centres undefined) | -2.94

Row | SMILES | cytotoxicity at 10 µM [%]
22 | CN(C)c1ncccc1CNc1cc(N2CCCC2CO)ncn1 (centres undefined) | -8.48
23 | COc1c(CNCc2cccc(Cn3cncn3)c2)c(C)nn1C | -11.2
24 | CC(NCc1nnc2n1CCCC2)c1nc(C(C)(C)C)no1 (centres undefined) | -39.2
25 | CN1CCC(c2cncc(N(C)C)n2)CC1 | -11.5
26 | CC(C(=O)N1CCCN(c2ccc(C#N)cc2)CC1)n1cccn1 (centres undefined) | -3.02
27 | O=C(NCC(=O)N1CCCCC1)c1sccc1C1CC1 | -136
28 | COCCN1CCC2(C1)c1ccccc1S(=O)(=O)N2Cc1ccccc1 (centres undefined) | 10.5
29 | CN1CCC(Cc2noc(-c3cccc4c3OCC4)n2)CC1 | -4.71
30 | COCCCC1CCN([C@@H]2c3ccccc3C3(CCNCC3)[C@H]2O)CC1 | -4.67
31 | CCOCC1CN(C(=O)c2ccco2)Cc2cnn(CC)c21 (centres undefined) | -69
32 | O=C(CN1CCCS1(=O)=O)Nc1ccc(OC2CCCC2)cc1 | -7.31
33 | Cc1nc(C)n(CC2CCCN2CC(=O)NCCc2cccs2)n1 (centres undefined) | -0.749
34 | Cn1cc(CN2CCCC23CCN(C(=O)c2ccccc2)CC3)cn1 | 0.613
35 | COC(=O)[C@@H]1Cc2ncn(C)c2CN1S(=O)(=O)Cc1ccccc1 | -0.861
36 | O=C(NCCCO)C1CC(=O)N(c2n[nH]c3cccc(F)c23)C1 (centres undefined) | -1.07
37 | Cc1ccc(CN(C)C(=O)C(C)n2ccnc2C(C)C)o1 (centres undefined) | 5.99
38 | O=C(NCCOc1ccccc1)NCC(O)c1cccs1 (centres undefined) | -7.83
39 | CC1C(=O)Nc2cccnc2N1S(=O)(=O)c1cc(F)cc(F)c1 (centres undefined) | -5.26
40 | Cc1cc(C(F)(F)F)nc(CNC(=O)CCCN2CCCCC2)n1 | -53.1
41 | Cn1nc2c(cc1=O)CN(Cc1nc(-c3ccccn3)no1)CC2 | -3.51
42 | CSc1ccc(CN(CCO)C(=O)CCc2cccc(F)c2)cc1 | 2.93

Row | SMILES | cytotoxicity at 10 µM [%]
43 | CN(C)C(=O)COC[C@]12COC[C@H]1CN(Cc1ccco1)C2 | -0.522
44 | Cc1nc(CN2CCN(CCCc3nc4ccccc4o3)CC2)no1 | 9.13
45 | CC(C)N(CC(=O)Nc1cccc(C(=O)N(C)C)c1)C1CC1 | -4.81
46 | COc1ccccc1CN1CCC2(CC1)CC(Oc1ccccn1)CO2 (centres undefined) | -1.96
47 | COc1c(CNCC(O)c2ccccc2)c(C(C)C)nn1C (centres undefined) | -16.5
48 | OC(CN1CCCc2ccc(F)cc21)Cn1cccn1 (centres undefined) | 5.95
49 | CS(=O)(=O)N1C[C@H](C(=O)Nc2cnccn2)C[C@H]2OCC[C@H]21 | 10.7
50 | O=C(CN1CCC(c2cc(=O)n3c(n2)CCCCC3)C1)N1CCCCC1 (centres undefined) | -22.8
51 | Cc1nc(C2CCCN2Cc2nc(C3CC3)no2)no1 (centres undefined) | -12.7
52 | COc1cc(CO)c(OC)c2c1OCO2 | -2.93
53 | Cc1cc(C)c2c(NCCC3(O)CCCC3)ncnc2n1 | -4.44
54 | CCC1CN(C)c2ccccc2CN1C(=O)CCn1cncn1 (centres undefined) | -1.87
55 | COCCN1CCCC2(CCN(c3nccnc3N(C)C)C2)C1=O (centres undefined) | -0.525
56 | c1nc2c(c(C3CCOC3)n1)CCN(Cc1ccoc1)CC2 (centres undefined) | 7.01
57 | CN(C(=O)c1ccc(Cl)c(S(C)(=O)=O)c1)c1ccccc1 | -1.47
58 | CCOc1cc(C)nc(N2CCN(C(=O)CC)CC2)n1 | -6.68
59 | Cc1noc(C)c1C(=O)N1C[C@H]2CCC[C@@]2(COc2ccccn2)C1 | -5.53
60 | CCOCCCn1c(NC(=O)c2cnc(C)s2)nc2ccccc21 | -30
61 | Cc1nc(NC(=O)N(C)Cc2ccoc2)nn1C | -6.03
62 | CC(=O)NCCNc1nc(-c2ccccn2)nc2c1c(C)nn2C | 2.72
63 | CC(OCC(F)(F)F)C(=O)Nc1ccc(-n2cncn2)nc1 (centres undefined) | 3.44

Row | SMILES | cytotoxicity at 10 µM [%]
64 | O=C(c1ccc(O)nc1)N1CCC(Nc2cccnn2)CC1 | -8.83
65 | Cc1ccsc1[C@@H]1CCN(C(=O)c2ccc(-c3cc[nH]n3)cc2)C[C@H]1O | 4.28
66 | Cc1cc(CSCc2csc(CS(C)(=O)=O)n2)no1 | -2.49
67 | CS(=O)(=O)CCCSc1n[nH]c(-c2ccc3c(c2)CCC3)n1 | -0.0422
68 | COCCC(=O)NCC1COc2cc(OC)ccc2C1 (centres undefined) | 0.0723
69 | CNc1nccnc1C1CN(C(=O)c2c[nH]cn2)CCO1 (centres undefined) | 3.4
70 | COc1c(C2CCCN2Cc2noc(C(C)C)n2)c(C)nn1C (centres undefined) | -8.93
71 | CC1(C)CNC(=O)c2nc(-c3nnn[nH]3)[nH]c2C1 | -5.69
72 | CC(=O)N1CCN(C(=O)CCCc2nc(C(C)C)no2)CC1 | -9.34
73 | Cc1cnc(N2CCC(c3ccncc3)CC2)nc1-c1ccnn1C | 28.7
74 | Cn1cnc2c1CCN(CCOc1ccc(C#N)cc1)C2 | -9.47
75 | CCn1c(=O)n(Cc2nc(C3CC3)no2)c2ccccc21 | -43.2
76 | O=S(=O)(N1CCCCC1)N1CCC(Oc2cnccn2)CC1 | -14.1
77 | COCCCNC(=O)Cn1c(-c2cccc(Cl)c2)nc(C)cc1=O | -8.41
78 | Cc1ncc(CC(=O)N2CCCCC2CCN2CCCC2)c(=O)[nH]1 (centres undefined) | -9.2
79 | C[C@H]1CN(C(=O)N(C)C)C[C@@]12CCN(c1ccsc1)C2=O | -73.1
80 | Cc1cccc(CN2CCC3(CCCN(Cc4cnn(C)c4)C3)C2)n1 (centres undefined) | -113
81 | CCN(CC)S(=O)(=O)c1ccc(OC)c(NC(=O)CSC)c1 | -10
82 | O=C(NCCCO)C1(CC2CC(c3ccc(F)cc3)=NO2)CCOCC1 (centres undefined) | 1.41
83 | CCc1cnc(CN(C(C)=O)C2CCN(CC3(O)CCCCC3)C2)o1 (centres undefined) | 0.195
84 | CS(=O)(=O)NCc1ncn2c1CN(C(=O)C1CCCO1)CCC2 (centres undefined) | -110
